According to ChEMBL document CHEMBL4052686, “Synthesis and antibacterial activity of 5-methylphenanthridium derivatives as FtsZ inhibitors” (2017):
Activity calls are given as the source filed them. The calls are words filed in the database; no cut-off is given here.

Tests used:
Bacillus subtilis [1] = test: Antibacterial activity against penicillin-susceptible Bacillus subtilis ATCC 9372 incubated for 24 hrs by tube-dilution method; type: functional; details: ATCC 9372, 24 h
In short: (§1)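 MIC by tube dilution per NCCLS; B. subtilis ATCC9372, E. coli ATCC25922, P. aeruginosa ATCC27853 and S. aureus ATCC25923 are penicillin-susceptible strains.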

Escherichia coli [2] = test: Antibacterial activity against penicillin-susceptible Escherichia coli ATCC 25922 incubated for 24 hrs by tube-dilution method; type: functional; details: ATCC 25922, 24 h; in short: as §1
Pseudomonas aeruginosa [3] = test: Antibacterial activity against penicillin-susceptible Pseudomonas aeruginosa ATCC 27853 incubated for 24 hrs by tube-dilution method; type: functional; details: ATCC 27853, 24 h; in short: as §1
Staphylococcus aureus [4] = test: Antibacterial activity against penicillin-susceptible Staphylococcus aureus ATCC 25923 incubated for 24 hrs by tube-dilution method; type: functional; details: ATCC 25923, 24 h; in short: as §1
Staphylococcus aureus [5] = test: Antibacterial activity against […] Staphylococcus aureus ATCC 29213 incubated for 24 hrs by tube-dilution method; type: functional; details: ATCC 29213, 24 h
In short: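 Broth tube-dilution MIC run as NCCLS recommends, against the […] S. aureus strain ATCC29213.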

Staphylococcus aureus [6] = test: Antibacterial activity against penicillin-resistant Staphylococcus aureus clinical isolates incubated for 24 hrs by tube-dilution method; type: functional
[7] = system: Staphylococcus epidermidis; test: Antibacterial activity against penicillin-resistant Staphylococcus epidermidis clinical isolates incubated for 24 hrs by tube-dilution method; type: functional
Streptococcus pyogenes [8] = test: Antibacterial activity against penicillin-susceptible Streptococcus pyogenes clinical isolates incubated for 24 hrs by tube-dilution method; type: functional
Streptococcus pyogenes [9] = test: Antibacterial activity against penicillin-resistant Streptococcus pyogenes clinical isolates incubated for 24 hrs by tube-dilution method; type: functional
Bacillus subtilis [10] = test: Inhibition of FtsZ in penicillin-susceptible Bacillus subtilis ATCC 9372 assessed as lowest drug concentration causing inhibition of cell division incubated for 5 hrs by phase-contrast light microscopy
In short: (§2)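 Cell division inhibition judged from bacterial cell morphology under phase-contrast light microscopy, scored as lowest concentration altering division; penicillin-susceptible strains B. subtilis ATCC9372, E. coli ATCC25922, P. aeruginosa ATCC27853, S. aureus ATCC25923.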

Escherichia coli [11] = test: Inhibition of FtsZ in penicillin-susceptible Escherichia coli ATCC 25922 assessed as lowest drug concentration causing inhibition of cell division incubated for 5 hrs by phase-contrast light microscopy; in short: as §2
Pseudomonas aeruginosa [12] = test: Inhibition of FtsZ in penicillin-susceptible Pseudomonas aeruginosa ATCC 27853 assessed as lowest drug concentration causing inhibition of cell division incubated for 5 hrs by phase-contrast light microscopy; in short: as §2
Staphylococcus aureus [13] = test: Inhibition of FtsZ in penicillin-susceptible Staphylococcus aureus ATCC 25923 assessed as lowest drug concentration causing inhibition of cell division incubated for 5 hrs by phase-contrast light microscopy; in short: as §2
Staphylococcus aureus [14] = test: Potency index, ratio of MIC for curcumin to MIC for test compound against […] Staphylococcus aureus ATCC 29213 incubated for 24 hrs by tube-dilution method; type: functional
Staphylococcus aureus [15] = test: Potency index, ratio of MIC for oxacillin sodium to MIC for test compound against […] Staphylococcus aureus ATCC 29213 incubated for 24 hrs by tube-dilution method; type: functional
Sus scrofa [16] = species: Sus scrofa; test: Induction of porcine tubulin polymerisation at 2 times MIC for penicillin-resistant Staphylococcus aureus by fluorescence microscopy
In short: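 Polymerisation of mammalian tubulin measured with a commercial tubulin assay kit, read by fluorescence of the kit reporter, with paclitaxel as the positive control for enhanced polymerisation.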

Streptococcus pyogenes [17] = test: Potency index, ratio of MIC for oxacillin sodium to MIC for test compound against penicillin-susceptible Streptococcus pyogenes clinical isolates incubated for 24 hrs by tube-dilution method; type: functional
Streptococcus pyogenes [18] = test: Potency index, ratio of MIC for sanguinarine to MIC for test compound against penicillin-susceptible Streptococcus pyogenes clinical isolates incubated for 24 hrs by tube-dilution method; type: functional
Bacillus subtilis [19] = test: Potency index, ratio of MIC for curcumin to MIC for test compound against penicillin-susceptible Bacillus subtilis ATCC 9372 incubated for 24 hrs by tube-dilution method; type: functional
Bacillus subtilis [20] = test: Potency index, ratio of MIC for sanguinarine to MIC for test compound against penicillin-susceptible Bacillus subtilis ATCC 9372 incubated for 24 hrs by tube-dilution method; type: functional
Bacillus subtilis [21] = test: Potency index, ratio of MIC for ciprofloxaxin to MIC for test compound against penicillin-susceptible Bacillus subtilis ATCC 9372 incubated for 24 hrs by tube-dilution method; type: functional
Bacillus subtilis [22] = test: Potency index, ratio of MIC for oxacillin sodium to MIC for test compound against penicillin-susceptible Bacillus subtilis ATCC 9372 incubated for 24 hrs by tube-dilution method; type: functional
Sus scrofa [23] = species: Sus scrofa; test: Inhibition of porcine tubulin polymerisation at 32 ug/ml by fluorescence microscopy
In short: (§3)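 Polymerisation of mammalian tubulin followed with a commercial tubulin assay kit using a fluorescent reporter; compounds tested at 32 µg/mL or 256 µg/mL, paclitaxel as positive control.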

Sus scrofa [24] = species: Sus scrofa; test: Inhibition of porcine tubulin polymerisation at 256 ug/ml by fluorescence microscopy; in short: as §3

| Compound | MIC (Bacillus subtilis [1]) [mg/L] | MIC (Escherichia coli [2]) [mg/L] | MIC (Pseudomonas aeruginosa [3]) [mg/L] | MIC (Staphylococcus aureus [4]) [mg/L] | MIC (Staphylococcus aureus [5]) [mg/L] | MIC (Staphylococcus aureus [6]) [mg/L] | MIC [7] [mg/L] | MIC (Streptococcus pyogenes [8]) [mg/L] | MIC (Streptococcus pyogenes [9]) [mg/L] | MIC (Bacillus subtilis [10]) [mg/L] | MIC (Escherichia coli [11]) [mg/L] | MIC (Pseudomonas aeruginosa [12]) [mg/L] | MIC (Staphylococcus aureus [13]) [mg/L] | Activity (Sus scrofa [16]) | also measured |
| --- | --- | --- | --- | --- | --- | --- | --- | --- | --- | --- | --- | --- | --- | --- | --- |
| CSc1cccc2c3ccccc3c[n+](C)c12.[Cl-] | 8 | > 128 | > 128 | 16 | 16 | 8 | > 128 | 8 | 8 | 8 | 128 | > 128 | 16 | inactive | Ratio (Staphylococcus aureus [14]): 8; Ratio (Staphylococcus aureus [15]): 8 |
| CC(C)c1cccc2c3ccccc3c[n+](C)c12.[Cl-] | 4 | > 128 | > 128 | 8 | 64 | 16 | 64 | 4 | 8 | 4 | > 128 | > 128 | 8 | inactive | Ratio (Streptococcus pyogenes [17]): 4; Ratio (Streptococcus pyogenes [18]): 2; Ratio (Bacillus subtilis [19]): 8; Ratio (Bacillus subtilis [20]): 2; Ratio (Bacillus subtilis [21]): 2; Ratio (Bacillus subtilis [22]): 2; inhibition (Sus scrofa [23]): Active |
| C[n+]1cc2ccccc2c2cc(OC(F)(F)F)ccc21.[Cl-] | 128 | > 128 | > 128 | 128 | > 128 | 128 | 128 | 128 | 128 | 64 | > 128 | > 128 | 128 | inactive | inhibition (Sus scrofa [24]): Active |
